According to ChEMBL document CHEMBL1828627, “High-throughput-screening-based identification and structure-activity relationship characterization defined (S)-2-(1-aminoisobutyl)-1-(3-chlorobenzyl)benzimidazole as a highly antimycotic agent nontoxic to cell lines” (J Med Chem, 2011):
Activity calls are given as the source filed them.

Test system: Candida albicans
Experiment: Antifungal activity against Candida albicans SC5314 infected in HeLa cells at 20 uM after 5 days by fluorescein diacetate assay
Assay type: functional, organism-based
How it was run: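 Primary HTS: HeLa cells co-incubated with C. albicans plus a single compound at ~20 μM for 5 days. Viability checked microscopically at 18 h and quantified at day 5 by fluorescein diacetate fluorescence. Wells also scanned visually for yeast growth. Hit criterion: >40% signal relative to the uninfected untreated HeLa (~100%) and infected untreated HeLa (~0%) controls.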

| Structure (SMILES) | inhibition |
| --- | --- |
| CC(C)[C@H](N)c1nc2ccccc2n1Cc1ccc(Cl)cc1 | inactive |
| CC(C)(N)c1nc2cc(Cl)c(Cl)cc2n1Cc1ccc(Cl)cc1 | inactive |
| CC(C)[C@H](N)c1nc2cc(C(F)(F)F)ccc2n1Cc1cccc(F)c1 | inactive |
| CCC[C@H](N)c1nc2cc(C(F)(F)F)ccc2n1Cc1ccc(Cl)cc1 | inactive |
| COc1cccc(Cn2c(C(C)(C)N)nc3cc(C(F)(F)F)ccc32)c1 | inactive |
| CCC(C)[C@H](N)c1nc2ccccc2n1Cc1cccc(Cl)c1 (stereo partly drawn) | inactive |
| Cc1cccc(Cn2c([C@H](C)N)nc3cc(Cl)c(Cl)cc32)c1 | inactive |
| COc1cccc(Cn2c([C@H](C)N)nc3cc(C(F)(F)F)ccc32)c1 | inactive |
| COc1cccc(Cn2c([C@H](C)N)nc3cc(Cl)c(Cl)cc32)c1 | inactive |
| CCC(C)[C@H](N)c1nc2cc(Cl)c(Cl)cc2n1Cc1cccc(Cl)c1 (stereo partly drawn) | inactive |
| CC(C)[C@H](N)c1nc2cc(Cl)c(Cl)cc2n1Cc1ccc(Cl)cc1 | inactive |
| CC(C)C[C@H](N)c1nc2ccccc2n1Cc1cccc(F)c1 | inactive |
| CCC[C@H](N)c1nc2cc(C(F)(F)F)ccc2n1Cc1cccc(F)c1 | inactive |
| CC(C)(N)c1nc2cc(Cl)c(Cl)cc2n1Cc1cccc(F)c1 | inactive |
| COc1cccc(Cn2c(C(C)(C)N)nc3ccccc32)c1 | inactive |
| CCC(C)[C@H](N)c1nc2cc(Cl)c(Cl)cc2n1Cc1cccc(OC)c1 (stereo partly drawn) | inactive |
| Cc1cccc(Cn2c([C@@H](N)CC(C)C)nc3cc(Cl)c(Cl)cc32)c1 | inactive |
| CC(C)[C@H](N)c1nc2cc(C(F)(F)F)ccc2n1Cc1cccc(Cl)c1 | inactive |
| CCC[C@H](N)c1nc2cc(C(F)(F)F)ccc2n1Cc1cccc(OC)c1 | inactive |
| Cc1cccc(Cn2c([C@@H](N)CC(C)C)nc3cc(C(F)(F)F)ccc32)c1 | inactive |
| CCC(C)[C@H](N)c1nc2ccccc2n1Cc1cccc(C)c1 (stereo partly drawn) | inactive |
| CC(C)[C@H](N)c1nc2cc(Cl)c(Cl)cc2n1Cc1cccc(F)c1 | inactive |
| CCC(C)[C@H](N)c1nc2cc(Cl)c(Cl)cc2n1Cc1ccc(Cl)cc1 (stereo partly drawn) | inactive |
| COc1cccc(Cn2c([C@@H](N)C(C)C)nc3ccccc32)c1 | inactive |
| CCC[C@H](N)c1nc2ccccc2n1Cc1cccc(OC)c1 | inactive |

| Structure (SMILES) | inhibition |
| --- | --- |
| Cc1cccc(Cn2c(C(C)(C)N)nc3ccccc32)c1 | inactive |
| COc1cccc(Cn2c([C@@H](N)C(C)C)nc3cc(Cl)c(Cl)cc32)c1 | inactive |
| COc1cccc(Cn2c([C@@H](N)CC(C)C)nc3cc(Cl)c(Cl)cc32)c1 | inactive |
| CC(C)C[C@H](N)c1nc2cc(Cl)c(Cl)cc2n1Cc1ccc(Cl)cc1 | inactive |
| CC(C)C[C@H](N)c1nc2cc(C(F)(F)F)ccc2n1Cc1cccc(Cl)c1 | inactive |
| CCC(C)[C@H](N)c1nc2cc(C(F)(F)F)ccc2n1Cc1cccc(Cl)c1 (stereo partly drawn) | inactive |
| CC(C)(N)c1nc2cc(C(F)(F)F)ccc2n1Cc1cccc(F)c1 | inactive |
| C[C@H](N)c1nc2cc(C(F)(F)F)ccc2n1Cc1ccc(Cl)cc1 | inactive |
| CC(C)C[C@H](N)c1nc2ccccc2n1Cc1cccc(Cl)c1 | inactive |
| CCC(C)[C@H](N)c1nc2cc(C(F)(F)F)ccc2n1Cc1cccc(F)c1 (stereo partly drawn) | inactive |
| CCC(C)[C@H](N)c1nc2cc(C(F)(F)F)ccc2n1Cc1ccc(Cl)cc1 (stereo partly drawn) | inactive |
| CCC(C)[C@H](N)c1nc2cc(Cl)c(Cl)cc2n1Cc1cccc(F)c1 (stereo partly drawn) | inactive |
| CC(C)[C@H](N)c1nc2cc(C(F)(F)F)ccc2n1Cc1ccc(Cl)cc1 | inactive |
| Cc1cccc(Cn2c(C(C)(C)N)nc3cc(Cl)c(Cl)cc32)c1 | inactive |
| C[C@H](N)c1nc2cc(C(F)(F)F)ccc2n1Cc1cccc(F)c1 | inactive |
| CCC[C@H](N)c1nc2cc(Cl)c(Cl)cc2n1Cc1cccc(C)c1 | inactive |
| CC(C)(N)c1nc2cc(Cl)c(Cl)cc2n1Cc1cccc(Cl)c1 | inactive |
| CC(C)[C@H](N)c1nc2cc(Cl)c(Cl)cc2n1Cc1cccc(Cl)c1 | inactive |
| CCC[C@H](N)c1nc2cc(Cl)c(Cl)cc2n1Cc1cccc(OC)c1 | inactive |
| COc1cccc(Cn2c([C@H](C)N)nc3ccccc32)c1 | inactive |
| CC(C)C[C@H](N)c1nc2cc(C(F)(F)F)ccc2n1Cc1cccc(F)c1 | inactive |
| C[C@H](N)c1nc2ccccc2n1Cc1cccc(F)c1 | inactive |
| COc1cccc(Cn2c(C(C)(C)N)nc3cc(Cl)c(Cl)cc32)c1 | inactive |
| CC(C)(N)c1nc2ccccc2n1Cc1cccc(F)c1 | inactive |
| CC(C)(N)c1nc2cc(C(F)(F)F)ccc2n1Cc1cccc(Cl)c1 | inactive |

| Structure (SMILES) | inhibition |
| --- | --- |
| CCC[C@H](N)c1nc2cc(Cl)c(Cl)cc2n1Cc1ccc(Cl)cc1 | inactive |
| CC(C)C[C@H](N)c1nc2cc(Cl)c(Cl)cc2n1Cc1cccc(Cl)c1 | inactive |
| CCC(C)[C@H](N)c1nc2ccccc2n1Cc1cccc(OC)c1 (stereo partly drawn) | inactive |
| CC(C)(N)c1nc2ccccc2n1Cc1cccc(Cl)c1 | inactive |
| Cc1cccc(Cn2c([C@@H](N)C(C)C)nc3cc(C(F)(F)F)ccc32)c1 | inactive |
| Cc1cccc(Cn2c(C(C)(C)N)nc3cc(C(F)(F)F)ccc32)c1 | inactive |
| Cc1cccc(Cn2c([C@H](C)N)nc3cc(C(F)(F)F)ccc32)c1 | inactive |
| C[C@H](N)c1nc2cc(C(F)(F)F)ccc2n1Cc1cccc(Cl)c1 | inactive |
| Cc1cccc(Cn2c([C@@H](N)CC(C)C)nc3ccccc32)c1 | inactive |
| C[C@H](N)c1nc2cc(Cl)c(Cl)cc2n1Cc1cccc(F)c1 | inactive |
| CCC(C)[C@H](N)c1nc2cc(C(F)(F)F)ccc2n1Cc1cccc(C)c1 (stereo partly drawn) | inactive |
| CCC[C@H](N)c1nc2cc(Cl)c(Cl)cc2n1Cc1cccc(Cl)c1 | inactive |
| CCC[C@H](N)c1nc2cc(C(F)(F)F)ccc2n1Cc1cccc(Cl)c1 | inactive |
| CCC(C)[C@H](N)c1nc2cc(C(F)(F)F)ccc2n1Cc1cccc(OC)c1 (stereo partly drawn) | inactive |
| CCC[C@H](N)c1nc2cc(C(F)(F)F)ccc2n1Cc1cccc(C)c1 | inactive |
| CCC(C)[C@H](N)c1nc2ccccc2n1Cc1ccc(Cl)cc1 (stereo partly drawn) | inactive |
| C[C@H](N)c1nc2cc(Cl)c(Cl)cc2n1Cc1ccc(Cl)cc1 | inactive |
| Cc1cccc(Cn2c([C@@H](N)C(C)C)nc3cc(Cl)c(Cl)cc32)c1 | inactive |
| CCC[C@H](N)c1nc2ccccc2n1Cc1cccc(Cl)c1 | inactive |
| CCC(C)[C@H](N)c1nc2cc(Cl)c(Cl)cc2n1Cc1cccc(C)c1 (stereo partly drawn) | inactive |
| C[C@H](N)c1nc2cc(Cl)c(Cl)cc2n1Cc1cccc(Cl)c1 | inactive |
| CCC[C@H](N)c1nc2cc(Cl)c(Cl)cc2n1Cc1cccc(F)c1 | inactive |
| CCC(C)[C@H](N)c1nc2ccccc2n1Cc1cccc(F)c1 (stereo partly drawn) | inactive |
